Compound activity deposited in PubChem by several laboratories.
In the library only some 4.6% were active in any assay of this set; here they are far more common.
Wee1 degr inh – human Wee1 degradation inhibition, primary screen; reporter increase, % at 5 µM; 220,000 tested, 1.2% active; P30291; HeLa Luc-Wee1K328M stability, luciferase luminescence; 100% = proteasome inhibitor MG132 effect; AID 1321;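 active means activation above the mean of all tested compounds plus 3 SD, set per screening run, cut at about 8.8% in these data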;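 further: cells exposed to compound for 20 h before luminescence read; 0% = DMSO alone and 100% = MG132 at 30 µM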
NF-kB expr up – raises NF-kB expression in human neuronal cells; NF-kB reporter expression; stronger effect = higher value; fold change at 12.5 µM; 190,000 tested, 1.6% active; AID 1239; in the data active means fold change above about 3.3
APP 5'UTR act – activates APP 5'UTR luciferase reporter | activation, % at 2 µM | SH-SY5Y APP 5'UTR luciferase reporter, luminescence; zero percent = DMSO vehicle wells | 190,000 tested, 1% active;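 active means activation above a set limit, based on mean plus 3 SD of controls, cut at about 140% in these data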
STAT1 activator – increases IFN-gamma driven STAT1 reporter signal | AID 932 | activation (% of control), % at 5.5 µM | NIH 3T3 STAT1-luciferase reporter, luminescence; 100% = IFN-gamma alone, no compound | 200,000 tested, 2.6% active;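 active means activation above the screen-wide mean activation plus 3 SD, cut at about 130% in these data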;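 further: raw ratio to IFN-gamma control signal so 100% means no change and 0% no light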
MDM2 E3 inh – Mdm2 E3 ligase (human) inhibition; Q00987; cell-based MDM2 ubiquitination luciferase reporter, 2 h; 0 = plate control, 100 = twice control, blank-subtracted; signal enhancement, % at 5 µM; 210,000 tested, 0.11% active; AID 1230;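 active means signal enhancement of 30% or more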;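 further: luminescence tracks abundance of the self-degrading MDM2-luciferase fusion protein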
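Assay system: stable mammalian line carrying autodegrading MDM2–luciferase fusion reporter; Input: 2000 cells in each well; Compound dosing: single-point 5 µM; Schedule: 2 h compound exposure at 37 °C; Signal: SteadyLite luciferase luminescence after 15 min room-temperature reagent incubation; Evaluation: % luminescence enhancement versus blank-corrected plate control mean; Benchmarks: plate controls and plate blanks.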
p97 ATPase inh – blocks human p97 ATPase activity; P55072; recombinant p97 ATPase, Kinase-Glo ATP luminescence, 3 h; inhibition, % at 8 µM; 220,000 tested, 0.42% active; AID 1481; in the data active means inhibition above about 15%;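 further: 0% = DMSO vehicle and 100% = wells lacking enzyme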
Target sequence (P55072 whole entry, looked up): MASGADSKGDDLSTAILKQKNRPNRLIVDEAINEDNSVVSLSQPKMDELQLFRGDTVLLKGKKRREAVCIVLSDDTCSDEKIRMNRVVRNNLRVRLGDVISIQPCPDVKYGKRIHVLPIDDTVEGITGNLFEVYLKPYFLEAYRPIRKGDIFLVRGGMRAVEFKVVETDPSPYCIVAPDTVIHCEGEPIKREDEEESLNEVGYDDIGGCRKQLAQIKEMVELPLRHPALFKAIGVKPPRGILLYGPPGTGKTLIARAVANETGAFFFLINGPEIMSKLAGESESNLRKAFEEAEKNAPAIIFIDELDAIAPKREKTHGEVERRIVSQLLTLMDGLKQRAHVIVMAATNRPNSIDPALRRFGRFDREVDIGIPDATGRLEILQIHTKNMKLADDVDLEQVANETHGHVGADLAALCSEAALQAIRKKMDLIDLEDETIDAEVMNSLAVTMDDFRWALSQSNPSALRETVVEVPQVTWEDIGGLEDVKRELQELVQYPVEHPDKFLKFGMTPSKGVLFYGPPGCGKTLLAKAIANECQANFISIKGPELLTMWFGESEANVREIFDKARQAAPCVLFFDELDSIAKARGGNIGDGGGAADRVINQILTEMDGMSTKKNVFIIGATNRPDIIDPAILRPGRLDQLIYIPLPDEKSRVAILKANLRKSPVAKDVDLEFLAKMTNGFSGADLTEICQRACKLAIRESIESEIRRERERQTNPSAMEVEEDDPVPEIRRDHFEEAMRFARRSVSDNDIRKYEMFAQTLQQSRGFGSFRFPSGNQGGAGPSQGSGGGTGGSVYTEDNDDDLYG
Active calls of the source: *; · = not tested or not shown.

SMILES	Wee1 degr inh	NF-kB expr up	APP 5'UTR act	STAT1 activator	MDM2 E3 inh	p97 ATPase inh
Cc1ccc(C2=NNC(c3cccc(F)c3)S2)cc1 (stereo not drawn)	15*	3.4*	165*	55	-82	-1
O=C(NCCCn1ccnc1)/C(=C\c1cccnc1)NC(=O)c1ccco1	-2	1.2	-11	96	8	4
Cc1ccc(-n2nnc(-c3nccn3C)n2)cc1	0	4.2*	97	73	·	-8
COc1ccc(CC(=O)NNS(=O)(=O)c2ccc(F)cc2)cc1OC	8.9*	1.3	14	90	-6	4
CCOC(=O)C1=C(N)n2c(s/c(=C\c3cccnc3)c2=O)=C(C(=O)OC)C1c1cccnc1 (stereo not drawn)	10*	·	-1	94	·	0
CCCCP(=O)(CCCC)Cc1ccccc1O	9.4*	0.93	7	96	-4	-2
COc1ccc(CNC(=O)c2coc(=O)c3ccccc23)cc1	0	1	24	104	9	10
COc1ccc2c(c1)c(C(=O)N/N=C/c1cn(C)c3ccccc13)c(C)n2C	9.4*	·	·	·	-42	-5
CSc1nsc(SCC(=O)N2CCCCC2)n1	-1	2	8	130*	-2	-2
CSc1nsc(SCC(=O)Nc2nc3ccc(C)cc3s2)n1	-1	1.3	-9	100	-12	5
Cc1cc(C)nc(NC(=O)/C=C/c2ccc3c(c2)OCO3)c1	8.9*	3.3*	100	135*	-17	-8
CCOc1ccc(NC(=O)c2cnsn2)cc1	-3	3.5*	153*	122	-6	1
N/C(Cc1nc(-c2ccc(Cl)cc2)cs1)=N/O	1	·	·	·	-4	6
Cn1cc(CNCc2ccc(-n3cccn3)cc2)c(-c2ccccc2F)n1	-2	1.1	32	89	-1	3
COC(=O)c1cccc(NC(=O)c2onc3c2CCCC3)c1	4	10*	99	150*	-30	-4
O=C(Nc1ccc(Cl)cc1)ON=C1CCCC1	1	1.8	1	117	4	6
CCOc1ccc(NC(=O)c2cnccn2)cc1	-2	3.3	150*	126	-29	-2
CC1(C)CC(Nc2ccc(Nc3ccccc3)cc2)CC(C)(C)N1	0	·	·	·	2	-4
COc1ccc(NS(=O)(=O)c2cn(C)c(=O)n(C)c2=O)cc1	0	·	·	·	-7	10
CCn1c(Cc2ccccc2)nnc1SCC(=O)Nc1ccccc1O	-1	1.2	-9	100	-7	1
Cc1ccc(/C=N\NC(=O)c2csnn2)cc1	-1	2.3	23	134*	-8	-3
Fc1ccc(-n2nnc(-c3nccs3)n2)cc1	7	4.7*	148*	107	·	-6
O=C(NCc1cccnc1)C(=O)NCC1OCCN1S(=O)(=O)c1ccc(F)cc1 (stereo not drawn)	9.2*	0.94	-4	107	·	8
CC(C)(C)SCCNC(=O)CN(c1ccccc1)S(=O)(=O)c1ccc(F)cc1	0	1.3	8	103	-21	1
COc1cc(NC(C)CCCN)c2ncccc2c1Oc1ccccc1 (stereo not drawn)	6	1	9	103	-15	2
SMILES	Wee1 degr inh	NF-kB expr up	APP 5'UTR act	STAT1 activator	MDM2 E3 inh	p97 ATPase inh
O=C(N/N=C\c1cccc(OC(=O)c2ccco2)c1)c1ccc2c(c1)OCO2	-5	5.1*	83	118	-44	-1
O=[N+]([O-])c1ccc(CSc2nc3ccccc3o2)cc1	2	5*	177*	132*	-31	0
Cc1ccc(NC(=O)N2CCC(c3ccccc3)C2)cc1C (stereo not drawn)	7	5.7*	143*	150*	·	4
c1ccc2c(COn3nnc4ccccc43)cccc2c1	1	3.4*	110	128	-13	-5
CCOc1cc(/C=N/NC(N)=S)cc(Br)c1OCc1ccccc1C	2	1.1	19	105	-20	5
COc1ccccc1N=c1sc2ccccc2n1C	1	1.1	4	101	-13	-3
Cc1cc(/C=C(\C#N)C(=O)O)c(C)n1C1CC1	1	1.3	-18	110	-14	-2
CN(c1ccccc1C(=O)Nc1ccc2c(c1)OCO2)S(C)(=O)=O	0	1.1	-1	101	3	4
Cc1ccc(-n2ncc(N(C)C)c(Cl)c2=O)cc1	1	2.6	119	132*	-38	-5
O=C(CSc1ccc(-c2ccc(Cl)cc2)nn1)Nc1ccc2c(c1)OCCO2	1	1.2	6	104	-8	2
COc1ccc2nc3ccccc3nc2c1	1	2.1	45	144*	1	2
CC(=O)c1cccc(Nc2nc(=O)c3cccnc3s2)c1	1	3.4*	-13	103	-8	-1
Cc1cc(CNC(=O)c2cccnc2Cl)c2ccccc2n1	0	1.1	-2	96	7	-1
Cc1ccc(Nc2nc(C(=O)N3CCC(C(=O)N4CCN(C)CC4)CC3)cs2)cc1	2	1	-1	104	-9	11
O=S(=O)(c1ccccc1S(=O)(=O)N1CCCCC1)N1CCCCC1	9.1*	1.1	-5	99	4	3
COc1ccccc1NC(=O)c1ccc(NC(=O)Cc2n[nH]c(=O)c3ccccc23)cc1	-2	·	·	·	1	-13
O=C(/C=C/c1ccc(Cl)cc1)N(Cc1ccccc1)c1ccccn1	1	1.1	-10	103	-6	-9
O=C(CN1C2CCC1CC(NC(=O)Nc1ccccc1)C2)NCc1ccco1 (stereo not drawn)	10*	0.93	10	97	1	-2
CC(=O)Nc1cccc(OCc2ccc(S(=O)(=O)Cc3ccccc3)cc2)c1	2	1.5	3	118	-13	-3
COc1ccc(-n2ncc(N(C)n3cccc3)c(Cl)c2=O)cc1	3	3.7*	133	134*	-30	0
COc1cc(/C=N/NC(=O)Nc2ccccc2)ccc1OC(C)=O	0	2	39	142*	-10	2
Cc1cc(C)c2c(N)c(-c3nc4ccccc4[nH]3)sc2n1	7	2.7	142*	114	-19	9
CCCc1nn(C)c(C(=O)Nc2ccc(Cl)cc2)c1Cl	2	1.4	5	104	-4	3
C=CCSc1nn2c(=O)c3ccccc3nc2s1	3	2.6	70	134*	-16	-1
Cc1nc(C(C)NC(=O)CCc2nnc(CCCc3ccccc3)o2)c(C)s1 (stereo not drawn)	1	3.2	38	149*	-8	-7
SMILES	Wee1 degr inh	NF-kB expr up	APP 5'UTR act	STAT1 activator	MDM2 E3 inh	p97 ATPase inh
CCn1cc(C2CC(=O)NC2=O)c2ccccc21 (stereo not drawn)	0	·	·	·	-6	7
O=c1oc2ccccc2cc1N1CCOCC1	9.3*	1.1	9	107	-5	5
C/C(=N/NC(=O)c1ccoc1C)C12CC3CC(CC(C3)C1)C2	1	2	158*	122	-24	-1
Cc1ccsc1C(=O)NNC(=O)C1CC=CCC1C(=O)O (stereo not drawn)	1	1.5	58	144*	4	-5
COc1ccc(-c2cc(C(=O)Nc3nc4ccccc4s3)c3ccccc3n2)cc1OC	0	0.58	16	103	-1	1
Cc1ccc2nc(-c3ccc(NC(=S)NC(=O)CC(C)C)cc3)sc2c1	4	1.4	79	114	-15	-4
